Source: PubChem (several laboratories)
Arrestin-AP2 inh: inhibitors of human beta-arrestin and AP2 interaction | AID 504490 | actives 0.31% (n = 340,000) | FITC-arrestin peptide / GST-AP2 beads, flow cytometry; AP2 beta2 appendage carries R879A mutation | inhibition, % at 10 µM;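 active means inhibition above a set limit, near 3 SD of compounds lacking own fluorescence, cut at about 54% in these data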;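 further: plate controls were DMSO wells for no effect and 5 µM unlabelled arrestin peptide for full effect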
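System: GST-AP2 R879A glutathione beads; medium: PBS, Tween 20 0.05%, BSA 0.1%; reagent: fluorescein-tagged arrestin peptide at 50 nM final; schedule: pre-incubation 12 min, peptide binding 1 h, room temperature; detection: flow cytometry, FL1 (488/535 nm); read-out: inhibition as reduced fluorescein signal on beads, percent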
m5-HT2A agonist: agonists of mouse serotonin 5-HT2A receptor (HTR2A) | actives 0.66% (n = 360,000) | P35363 | activation, % at 7.6 µM | CHO-K1 mHTR2A beta-arrestin complementation, luminescence; percent of 30 µM serotonin response;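 active means activation above a run cutoff, the mean activation of all tested compounds plus 3 SD, cut at about 14% in these data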;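 further: 0% = plate median of compound wells and 100% = 30 µM serotonin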
Target sequence (P35363 whole entry, looked up): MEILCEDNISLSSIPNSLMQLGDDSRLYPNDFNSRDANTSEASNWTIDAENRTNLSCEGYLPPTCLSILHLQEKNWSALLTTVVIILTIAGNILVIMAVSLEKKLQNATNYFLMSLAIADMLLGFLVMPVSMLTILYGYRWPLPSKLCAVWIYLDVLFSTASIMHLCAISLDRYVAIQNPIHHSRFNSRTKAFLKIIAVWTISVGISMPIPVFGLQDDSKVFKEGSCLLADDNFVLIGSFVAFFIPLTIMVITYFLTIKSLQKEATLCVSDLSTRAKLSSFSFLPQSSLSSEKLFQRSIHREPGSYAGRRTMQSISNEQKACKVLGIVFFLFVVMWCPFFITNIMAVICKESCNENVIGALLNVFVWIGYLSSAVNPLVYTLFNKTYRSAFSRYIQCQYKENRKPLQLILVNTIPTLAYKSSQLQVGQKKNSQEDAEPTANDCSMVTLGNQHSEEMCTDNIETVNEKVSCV
HGIII-sPLA2 inh: Inhibits HGIII-sPLA2 liposome hydrolysis, primary screen | actives 0.56% (n = 370,000) | QFRET BODIPY PC-A2 liposome hydrolysis, fluorescence | inhibition, % at 12.2 µM;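 active means inhibition above mean plus 3 SD of compounds lying within the high and low control bounds, cut at about 19% in these data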;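 further: 0% = median of test compound wells and 100% = no enzyme DMSO wells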
Lipid droplet: hepatic lipid droplet formation modulation. actives 0.4% (n = 240,000). AID 1656. AML12 mouse hepatocytes, oleate lipid droplets, BODIPY imaging. inhibition, % at 6.5 µM;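 active means lipid droplet intensity inhibited by at least 50%, with more than 500 cells counted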
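Material: mouse AML12 hepatocyte cell line, fixed after treatment; Timing: compound with oleate, overnight; Technique: high-content imaging of BODIPY-stained droplets and DAPI nuclei; Probe or stimulus: oleate, 100 µM final; Dosing: compound at 6.5 µM only.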
PfM18AAP inh-1: blocks P. falciparum M18 aspartyl aminopeptidase; recombinant PfM18AAP, H-Glu-NHMec fluorogenic cleavage; inhibition, % at 7.35 µM; actives 1.2% (n = 290,000); AID 1822;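 active means inhibition above the campaign mean inhibition over all tested compounds plus 3 SD, cut at about 28% in these data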;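 further: 0% = plate median of test compound wells and 100% = 2 mM ZnCl2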
CendR NRP1 mod: NRP-1/CendR interaction modulation; O14786; FAM-RPARPAR peptide binding to NRP-1, fluorescence polarization; inhibition, % at 25 µM; actives 0.85% (n = 360,000);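 active means inhibition or corrected inhibition above about 18%, plus a signal ratio from 0.5 to 1.5, limit read from the data, passing the limit was not always enough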
PfM18AAP inh-2: PfM18AAP inhibition, confirmation. shares compounds with PfM18AAP inh-1. recombinant PfM18AAP, H-Glu-NHMec fluorogenic cleavage. inhibition, % at 7.35 µM. actives 28% (n = 2,400). AID 2170;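 active means mean inhibition over replicate wells above the hit cutoff set for the earlier primary screen, cut at about 29% in these data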;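 further: 0% = median of test compound wells and 100% = 2 mM ZnCl2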
CTSL1 confirm: counter-screen for PFM18AAP inhibitors: confirmation of human cathepsin L inhibitors; inhibition, % at 5.96 µM; AID 2178; 2,400 tested, under 10 active; shares compounds with PfM18AAP inh-1; purified cathepsin L1, Z-Leu-Arg-MCA fluorescence;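 active means average inhibition across replicates above the hit cutoff set in the earlier primary screen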;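 further: 0% = median of test compound wells and 100% = Z-Phe-Ala-diazomethylketone 1 µM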
Active calls of the source: *; . = no result shown. Hits are enriched below; roughly 3.3% of the tested compounds scored in any of these assays.

SMILES	Arrestin-AP2 inh	m5-HT2A agonist	HGIII-sPLA2 inh	Lipid droplet	PfM18AAP inh-1	CendR NRP1 mod	PfM18AAP inh-2	CTSL1 confirm
COc1cccc(CNC(=O)[C@@H]2CCCN2C(=O)[C@@H]2CCCN2C(=O)c2cccs2)c1	.	8	11	.	.	-7	.	.
O=C(NCc1ccco1)c1cc2cc(Br)ccc2o1	-9	-6	-9	-28	33*	2	-13	-3
FC(F)(F)c1ccccc1NC(=S)Nc1cccc2cnccc12	-7	0	-4	-4	7	-1	.	.
CCN1CCc2nc3sc(C(=O)N4CCc5ccccc5C4)c(N)c3cc2C1	15	-6	-2	-14	35*	-19	-10	-1
Cc1ccc(NC(=O)Nn2cnnc2)c(C)c1	34	-1	4	9	57*	-1	36*	0
Oc1cccc(Nc2c3ccccc3nc3ccccc23)c1	22	-2	2	-32	37*	9	-48	4
Cc1cc2nc3ccc(=[N+](C)C)cc-3sc2cc1N	33	-6	.	-12	36*	11	-18	10
Clc1cnc(N/N=C/c2ccco2)c(Cl)c1	-12	-3	10	-38	47*	4	-29	-5
Cc1ccc(CCNC(=O)C2CC(=O)N(C3CCCCC3)C2)cc1 (stereo not given)	-4	-4	1	-1	13	-4	.	.
CCOc1ccc(OCCC(=O)OCC(=O)NC2CCCC2)cc1	-12	-3	1	.	.	0	.	.
CCNc1nc(SC(C)C(=O)Nc2ccccc2)nc(N2CCOCC2)n1 (stereo not given)	22	2	4	13	-5	1	.	.
Cc1ccsc1C(=O)N1CCCC(C)(C(=O)NS(=O)(=O)C2CC2)C1 (stereo not given)	.	6	3	.	.	2	.	.
COc1ccc(/C(C)=N/Nc2nc3ccccc3nc2C)cc1	-17	4	-3	-2	56*	-3	-14	3
N#Cc1ccccc1NCc1ccccc1	5	1	7	.	0	5	.	.
CCN(CC)P(=O)(Nc1ccc([N+](=O)[O-])cc1)c1c(C)nn(CCC#N)c1NC(=O)c1ccc(Cl)cc1 (stereo not given)	1	4	-26	-8	58*	13	8	-1
COC(=O)[C@H](CC(C)C)NC(=O)c1cc2c(cn1)[nH]c1ccccc12	34	-3	-10	-4	39*	-5	13	8
N#Cc1c(Nc2ccccc2C(F)(F)F)s[nH]c1=O	-39	-1	-1	-6	36*	0	2	-6
COC(=O)C1=C(C)N(C)C(=NCc2ccc3c(c2)OCO3)NC1c1ccc(F)cc1 (stereo not given)	.	.	-2	.	.	.	.	.
N#C/C(=C\c1ccc(O)c(O)c1)C(=O)Nc1cccc2ncccc12	8	0	-12	-30	63*	-50	30*	3
CN(C)c1ccc(N=Cc2cccn2C)cc1	-8	2	6	20	58*	6	-24	-4
O=S1(=O)N[C@H](Cc2ccccc2)COc2cc(N3CCSCC3)ccc21	.	-7	-2	.	.	7	.	.
OCCC1CN(CC2CCCCC2)CCN1C1CCCC1 (stereo not given)	4	-2	9	18	5	0	.	.
COCCCN1C(=O)/C(=C\c2ccc3c(c2)OCO3)C(C(=O)OC)=C1C	-12	13	-2	6	52*	-10	-27	3
CCOC(=O)N1CCN(C(=O)CSCC(=O)Nc2nc(-c3ccc(OC)cc3)cs2)CC1	4	-1	-8	16	-1	-6	.	.
COc1ccc(CNC(=O)[C@H](C)NC(=O)C2CC(=O)N(c3ccc(OC)cc3)C2)cc1 (stereo not given in full)	1	1	3	0	-4	6	.	.
SMILES	Arrestin-AP2 inh	m5-HT2A agonist	HGIII-sPLA2 inh	Lipid droplet	PfM18AAP inh-1	CendR NRP1 mod	PfM18AAP inh-2	CTSL1 confirm
Cc1ccc(NS(=O)(=O)c2cc(NC(=O)c3ccc4c(c3)NC(=O)CS4)ccc2C)c(C)c1	15	3	-28	-3	48*	-11	-5	1
CNC(=O)CSc1nnc(-c2ccco2)n1-c1cc(C)ccc1C	-20	-3	-4	-15	1	9	.	.
CCCS(=O)(=O)NC(=O)C1(C)CCN(C(=O)c2ccccc2C(F)(F)F)C1 (stereo not given)	.	-3	.	.	.	-4	.	.
O=C(O)c1ccc(NNC(=S)Nc2cc(C(F)(F)F)ccc2Cl)cc1	-7	0	-16	8	35*	-11	-30	-4
COc1ccc(-c2oc(NC(=O)CSc3ncn[nH]3)c(C#N)c2-c2ccc(OC)cc2)cc1	0	3	.	.	73*	-10	25	-3
Cc1ccc(Cn2nc(C)c(NC(=O)c3noc4c3CCCCC4)c2C)cc1	-7	0	-8	-1	1	0	.	.
O=C(CN1CCN(c2ccc(O)cc2)CC1)Nc1cc(S(=O)(=O)N2CCCC2)ccc1Cl	9	-3	-9	-13	36*	-2	-14	-3
O=c1ccc(-c2ccc([N+](=O)[O-])cc2)nn1-c1ccccc1	3	0	-5	0	-13	10	.	.
O=c1[nH]c(=S)[nH]nc1Cc1ccccc1	32	-2	15	.	38*	0	-30	-7
COCCN1C=C(C(=O)OC)C(c2ccc3c(c2)OCO3)C(C(=O)OC)=C1	-2	-1	4	.	38*	-6	-6	0
CN1CCCC(OC(=O)c2cc(Cl)cc(Cl)c2)C1 (stereo not given)	9	3	-2	-33	-3	-9	.	.
N#Cc1ccc(NC(=O)OC2CCC23CCC(c2ccccc2)CC3)cc1 (stereo not given)	.	.	-6	.	.	.	.	.
COc1ccc(Cn2cc(CN3[C@H](C)COc4cc(Br)ccc4S3(=O)=O)nn2)cc1	.	.	11	.	.	.	.	.
Cc1cc(C)nc(SCNC(=O)c2ccc(Cl)cc2)n1	-6	4	5	20	51*	1	-29	0
O=C(OCC#CCSc1nnc(-c2c[nH]c3ccccc23)o1)c1ccc(F)cc1	.	.	-38	.	.	.	.	.
COC(=O)CSc1nnc(-c2ccc(NS(=O)(=O)c3ccc(C(C)(C)C)cc3)cc2)o1	.	.	-43	.	.	.	.	.
